In ChEMBL document CHEMBL1240521, “Design and synthesis of biphenyl derivatives as mushroom tyrosinase inhibitors” (Bioorg Med Chem, 2010):

The compounds below were run against T1, Tyrosinase (Agaricus bisporus, UniProt O42713) (assay: Inhibition of mushroom tyrosinase after 30 mins).
T1 sequence (O42713 whole entry): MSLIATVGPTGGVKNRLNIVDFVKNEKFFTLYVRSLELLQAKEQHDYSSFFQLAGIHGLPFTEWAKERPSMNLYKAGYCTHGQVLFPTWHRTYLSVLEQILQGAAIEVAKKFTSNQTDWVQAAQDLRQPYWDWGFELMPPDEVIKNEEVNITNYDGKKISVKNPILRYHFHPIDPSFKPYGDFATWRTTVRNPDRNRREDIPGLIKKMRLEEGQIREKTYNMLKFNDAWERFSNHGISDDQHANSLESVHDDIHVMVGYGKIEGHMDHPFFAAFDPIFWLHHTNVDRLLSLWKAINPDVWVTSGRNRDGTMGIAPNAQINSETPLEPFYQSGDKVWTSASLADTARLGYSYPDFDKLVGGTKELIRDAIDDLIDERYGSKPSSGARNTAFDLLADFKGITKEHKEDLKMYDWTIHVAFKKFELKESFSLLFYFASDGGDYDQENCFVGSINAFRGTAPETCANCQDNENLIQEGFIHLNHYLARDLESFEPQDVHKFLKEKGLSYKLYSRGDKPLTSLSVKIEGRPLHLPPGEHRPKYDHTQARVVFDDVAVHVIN

Row | IC50 [µM] | SMILES
1 | > 2000 | COc1cc(-c2ccc(F)cc2F)cc(OC)c1OC
2 | > 2000 | COc1cc(-c2ccc(C(=O)O)c(OCc3ccccc3)c2)cc(OC)c1OC
3 | > 2000 | COc1cc(-c2cc(F)cc(F)c2)cc(OC)c1OC
4 | > 2000 | CCOC(=O)c1ccc(-c2cc(OC)c(OC)c(OC)c2)cc1O
5 | 90 | COc1cc(-c2cccc(O)c2)cc(OC)c1O
6 | 80 | COc1cc(-c2cccc(O)c2F)cc(OC)c1O
7 | > 2000 | COc1cc(-c2ccc(C=O)c(O)c2)cc(OC)c1OC
8 | 70 | CCCCNC(=O)c1ccc(-c2cc(OC)c(O)c(OC)c2)cc1
9 | > 2000 | COc1cc(-c2ccc(C(=O)O)cc2)cc(OC)c1OC
10 | > 2000 | COc1cccc(-c2cc(OC)c(OC)c(OC)c2)c1F
11 | > 2000 | COc1cc(-c2ccc(C(=O)O)c(O)c2)cc(OC)c1OC
12 | 50 | CCOC(=O)c1ccc(-c2cc(OC)c(O)c(OC)c2)cc1O
13 | > 2000 | COc1cc(-c2ccc(C=O)c(OCc3ccccc3)c2)cc(OC)c1OC
14 | > 2000 | COc1cc(-c2ccc(C)c(O)c2)cc(OC)c1OC
15 | 20 | COc1cc(-c2ccc(C(=O)O)c(O)c2)cc(OC)c1O
16 | > 2000 | COc1cc(-c2ccc(C(=O)NCc3ccccc3)c(OCc3ccccc3)c2)cc(OC)c1OC
17 | > 2000 | COc1ccc(C(C)=O)cc1-c1cc(OC)c(OC)c(OC)c1
18 | 140 | COc1cc(-c2ccc(O[C@@H]3O[C@H](CO)[C@@H](O)[C@H](O)[C@H]3O)c(O)c2)cc(OC)c1O [FORTUNEANOSIDE E]
19 | > 2000 | COc1cc(-c2ccc(F)c(F)c2)cc(OC)c1OC

Row | IC50 [µM] | SMILES
20 | 120 | COc1cc(-c2ccc(C(=O)NCc3ccccc3)cc2)cc(OC)c1O
21 | > 2000 | COc1cc(-c2ccccc2C)cc(OC)c1OC
22 | 140 | COc1ccc(C(C)=O)cc1-c1cc(OC)c(O)c(OC)c1
23 | 50 | COc1cc(-c2ccc(C(=O)O)cc2)cc(OC)c1O
24 | 90 | COc1cc(-c2ccc(C)c(O)c2)cc(OC)c1O
25 | 70 | COc1cc(-c2ccc(F)c(F)c2)cc(OC)c1O
26 | 550 | COc1cc(-c2cccc(OCc3ccccc3)c2)cc(OC)c1OC
27 | > 2000 | COc1ccc(C(C)O)cc1-c1cc(OC)c(OC)c(OC)c1 (configuration not stated)
28 | 170 | COc1cc(-c2ccc(O)c(OCc3ccccc3)c2)cc(OC)c1OC
29 | 60 | COc1cc(-c2ccc(F)cc2F)cc(OC)c1O
30 | 30 | COc1cc(-c2ccc(C(=O)NCc3ccccc3)c(O)c2)cc(OC)c1O
31 | 170 | COc1cc(-c2ccccc2C)cc(OC)c1O
32 | 190 | COc1ccc(C(C)O)cc1-c1cc(OC)c(O)c(OC)c1 (configuration not stated)
33 | 60 | COc1cc(-c2ccc(C=O)c(O)c2)cc(OC)c1O
34 | > 2000 | COc1cc(-c2cccc(O)c2)cc(OC)c1OC
35 | 80 | COc1cc(-c2cc(F)cc(F)c2)cc(OC)c1O
36 | > 2000 | COc1cc(-c2ccc(C(=O)NCc3ccccc3)cc2)cc(OC)c1OC
37 | 60 | COc1cc(-c2cccc(OC)c2F)cc(OC)c1O
38 | > 2000 | CCCCNC(=O)c1ccc(-c2cc(OC)c(OC)c(OC)c2)cc1

The compounds below were run against T1, Tyrosinase (assay: Competitive inhibition of mushroom tyrosinase after 30 mins by Lineweaver-Burke double reciprocal plot analysis).
In short: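 Inhibition type and Ki were determined with respect to L-tyrosine as substrate, using mushroom tyrosinase with dopachrome read-out at 492 nm. Incubation was 30 min at 37 °C in 25 mM PBS, pH 6.8.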

Row | Ki [µM] | SMILES
39 | 31 | CCCCNC(=O)c1ccc(-c2cc(OC)c(O)c(OC)c2)cc1
40 | 15 | COc1cc(-c2ccc(C(=O)O)c(O)c2)cc(OC)c1O
41 | 38 | COc1cc(-c2ccc(C(=O)O)cc2)cc(OC)c1O
42 | 60 | COc1cc(-c2ccc(C(=O)NCc3ccccc3)c(O)c2)cc(OC)c1O
